Assay results reported in ChEMBL document CHEMBL2375276, “Antibacterial oxazolidinone analogues having a N-hydroxyacetyl-substituted seven-membered [1,2,5]triazepane or [1,2,5]oxadiazepane C-ring unit” (Eur J Med Chem, 2013).
Values after ≈ are worked out from the molar mass of the structure shown.

How the values were obtained:
MAO-A = target: T1, MAO-A (Rattus norvegicus, UniProt P21396); assay: Inhibition of MAO-A in rat forebrain using [14C]5-HT as substrate at 30 uM incubated for 20 mins prior to substrate addition measured after 5 mins by liquid scintillation counting analysis relative to control; assay type: tissue-based; settings: probe [14C]5-HT
T1 sequence (P21396 whole entry): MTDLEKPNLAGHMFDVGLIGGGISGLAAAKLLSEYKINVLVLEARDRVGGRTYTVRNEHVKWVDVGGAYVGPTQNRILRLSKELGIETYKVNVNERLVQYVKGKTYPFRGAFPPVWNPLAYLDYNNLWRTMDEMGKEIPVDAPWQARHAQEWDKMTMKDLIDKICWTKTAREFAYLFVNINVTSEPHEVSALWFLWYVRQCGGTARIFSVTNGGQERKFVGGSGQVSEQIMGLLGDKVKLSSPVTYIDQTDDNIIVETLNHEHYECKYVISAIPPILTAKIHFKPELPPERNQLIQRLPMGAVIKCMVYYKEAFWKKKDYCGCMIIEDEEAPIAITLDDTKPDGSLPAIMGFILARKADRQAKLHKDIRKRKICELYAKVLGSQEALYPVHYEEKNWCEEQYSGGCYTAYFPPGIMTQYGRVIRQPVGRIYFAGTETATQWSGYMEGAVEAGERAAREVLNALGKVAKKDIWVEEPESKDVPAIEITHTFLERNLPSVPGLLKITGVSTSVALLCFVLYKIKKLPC

Enterococcus faecium [1] = assay: Antibacterial activity against Enterococcus faecium SR7940 clinical isolate assessed as growth inhibition by CLSI broth microdilution method; assay type: functional
How it was run: (§1)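 MIC by CLSI broth microdilution in cation-adjusted Mueller-Hinton broth; S. pneumoniae medium supplemented with 5% lysed horse blood.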

Haemophilus influenzae [2] = assay: Ratio of eperezolid MIC to compound MIC for Haemophilus influenzae SR27914 clinical isolate; assay type: functional
Staphylococcus aureus [3] = assay: Ratio of linezolid MIC to compound MIC for Staphylococcus aureus Smith; assay type: functional
Haemophilus influenzae [4] = assay: Ratio of linezolid MIC to compound MIC for Haemophilus influenzae SR27914 clinical isolate; assay type: functional
Haemophilus influenzae [5] = assay: Antibacterial activity against Haemophilus influenzae SR27914 clinical isolate assessed as growth inhibition by CLSI broth microdilution method; assay type: functional
How it was run: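 MIC by CLSI broth microdilution using Haemophilus test medium.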

Moraxella catarrhalis [6] = assay: Ratio of linezolid MIC to compound MIC for Moraxella catarrhalis SR26840 clinical isolate; assay type: functional
Enterococcus faecium [7] = assay: Ratio of linezolid MIC to compound MIC for Enterococcus faecium SR7940 clinical isolate; assay type: functional
Staphylococcus aureus [8] = assay: Ratio of eperezolid MIC to compound MIC for Staphylococcus aureus SR20549 clinical isolate; assay type: functional
Staphylococcus aureus [9] = assay: Ratio of linezolid MIC to compound MIC for Staphylococcus aureus SR20549 clinical isolate; assay type: functional
Staphylococcus aureus [10] = assay: Antibacterial activity against methicillin-resistant Staphylococcus aureus SR3637 infected in JCL/ICR mouse systemic infection model assessed as mortality administered as po measured over 7 days; assay type: functional; settings: 168 h
How it was run: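 Five-week-old male JCL/ICR mice (20–25 g), five per group. Infected intraperitoneally with 0.5 or 1.0 mL bacterial suspension (about 100× LD50). Oral dosing 1 h post-infection. Mortality followed 7 days; ED50 with 95% confidence limits by logit method.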

Staphylococcus aureus [11] = assay: Antibacterial activity against Staphylococcus aureus Smith assessed as growth inhibition by CLSI broth microdilution method; assay type: functional; how it was run: as §1
Enterococcus faecalis = assay: Ratio of eperezolid MIC to compound MIC for Enterococcus faecalis SR1004 clinical isolate; assay type: functional
Moraxella catarrhalis [12] = assay: Ratio of eperezolid MIC to compound MIC for Moraxella catarrhalis SR26840 clinical isolate; assay type: functional
Cytochrome P450 1A2 = target: T2, Cytochrome P450 1A2 (Homo sapiens, UniProt P05177); assay: Inhibition of human CYP1A2 assessed as ethoxyresorufin O-deethylation after 20 mins by fluorescence plate reader analysis; assay type: ADME
T2 sequence (P05177 whole entry): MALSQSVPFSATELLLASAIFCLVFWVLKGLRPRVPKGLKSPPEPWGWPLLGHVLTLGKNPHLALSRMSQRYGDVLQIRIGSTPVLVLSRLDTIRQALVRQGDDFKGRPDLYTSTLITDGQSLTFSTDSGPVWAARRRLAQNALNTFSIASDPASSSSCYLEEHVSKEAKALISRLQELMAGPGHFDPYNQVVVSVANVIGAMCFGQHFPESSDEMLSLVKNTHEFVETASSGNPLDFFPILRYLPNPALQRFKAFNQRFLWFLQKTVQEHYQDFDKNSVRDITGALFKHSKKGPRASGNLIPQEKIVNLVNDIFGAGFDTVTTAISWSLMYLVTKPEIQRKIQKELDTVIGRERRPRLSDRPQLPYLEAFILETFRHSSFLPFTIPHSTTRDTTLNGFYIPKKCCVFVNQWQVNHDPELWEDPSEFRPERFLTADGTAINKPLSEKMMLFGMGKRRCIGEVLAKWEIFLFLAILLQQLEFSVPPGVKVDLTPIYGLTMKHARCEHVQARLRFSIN
How it was run: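 Human liver microsomes (0.2 mg protein/mL) with 1 mM NADPH in 50 mM HEPES pH 7.4, 10 mM MgCl2, 0.1 mM EDTA. After centrifugation, supernatant read on a fluorescence plate reader. Standard curve from authentic metabolite added to unincubated reaction mix.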

Staphylococcus aureus [13] = assay: Antibacterial activity against linezolid-resistant Staphylococcus aureus NRS271 assessed as growth inhibition by CLSI broth microdilution method; assay type: functional
How it was run: (§2)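 MIC by CLSI broth microdilution in cation-adjusted Mueller-Hinton broth. Lowest concentration inhibiting growth taken as MIC.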

Streptococcus pneumoniae [14] = assay: Antibacterial activity against Streptococcus pneumoniae SR26207 clinical isolate assessed as growth inhibition by CLSI broth microdilution method; assay type: functional; how it was run: as §1
Cytochrome P450 2C9 = Cytochrome P450 2C9 (Homo sapiens, UniProt P11712); assay: Inhibition of human CYP2C9 assessed as tolbutamide hydroxylation after 20 mins by LC/MS/MS analysis; assay type: ADME
Sequence of Cytochrome P450 2C9 (P11712 whole entry): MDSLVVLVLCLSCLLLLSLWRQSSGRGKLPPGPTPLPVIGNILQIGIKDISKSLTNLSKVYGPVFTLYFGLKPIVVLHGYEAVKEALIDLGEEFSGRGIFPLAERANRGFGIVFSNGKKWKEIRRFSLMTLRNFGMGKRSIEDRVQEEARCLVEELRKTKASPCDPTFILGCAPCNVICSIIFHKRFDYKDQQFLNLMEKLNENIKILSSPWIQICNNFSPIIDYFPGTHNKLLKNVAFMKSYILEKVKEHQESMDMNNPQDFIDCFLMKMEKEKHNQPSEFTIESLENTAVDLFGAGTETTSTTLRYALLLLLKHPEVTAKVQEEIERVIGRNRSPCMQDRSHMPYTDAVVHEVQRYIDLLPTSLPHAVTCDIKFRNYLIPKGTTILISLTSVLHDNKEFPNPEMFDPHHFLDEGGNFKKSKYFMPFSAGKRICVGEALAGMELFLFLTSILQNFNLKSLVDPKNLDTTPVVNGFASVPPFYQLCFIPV
How it was run: (§3)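 Human liver microsomes (0.2 mg protein/mL) with 1 mM NADPH in 50 mM HEPES pH 7.4, 10 mM MgCl2, 0.1 mM EDTA. After centrifugation, supernatant metabolite measured by LC/MS/MS. Standard curve from authentic metabolite cocktail added to unincubated reaction mix.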

Staphylococcus aureus [15] = assay: Ratio of eperezolid MIC to compound MIC for Staphylococcus aureus Smith; assay type: functional
Staphylococcus aureus [16] = assay: Antibacterial activity against Staphylococcus aureus SR20549 clinical isolate assessed as growth inhibition by CLSI broth microdilution method; assay type: functional; how it was run: as §1
Streptococcus pneumoniae [17] = assay: Ratio of linezolid MIC to compound MIC for Streptococcus pneumoniae SR26207 clinical isolate; assay type: functional
Cytochrome P450 3A4 = Cytochrome P450 3A4 (Homo sapiens, UniProt P08684); assay: Inhibition of human CYP3A4 assessed as terfenadine hydroxylation after 20 mins by LC/MS/MS analysis; assay type: ADME; how it was run: as §3
Sequence of Cytochrome P450 3A4 (P08684 whole entry): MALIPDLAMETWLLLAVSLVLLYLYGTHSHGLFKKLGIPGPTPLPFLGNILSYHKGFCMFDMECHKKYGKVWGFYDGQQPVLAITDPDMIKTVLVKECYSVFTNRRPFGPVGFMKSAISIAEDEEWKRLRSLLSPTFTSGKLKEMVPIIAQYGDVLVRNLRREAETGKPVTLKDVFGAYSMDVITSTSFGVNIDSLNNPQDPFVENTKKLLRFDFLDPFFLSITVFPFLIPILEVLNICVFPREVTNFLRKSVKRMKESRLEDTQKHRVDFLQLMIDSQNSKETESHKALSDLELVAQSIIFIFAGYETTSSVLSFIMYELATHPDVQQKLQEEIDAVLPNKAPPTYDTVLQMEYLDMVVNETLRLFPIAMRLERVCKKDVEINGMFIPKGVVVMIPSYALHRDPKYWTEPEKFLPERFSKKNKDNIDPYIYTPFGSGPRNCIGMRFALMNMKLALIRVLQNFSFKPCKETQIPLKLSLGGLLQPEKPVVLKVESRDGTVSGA

Staphylococcus aureus [18] = assay: Antibacterial activity against methicillin-resistant Staphylococcus aureus SR3637 assessed as growth inhibition by CLSI broth microdilution method; assay type: functional; how it was run: as §2
Enterococcus faecium [19] = assay: Ratio of eperezolid MIC to compound MIC for Enterococcus faecium SR7940 clinical isolate; assay type: functional

## COC(=S)NC[C@H]1CN(c2ccc(N3CCNN(C(=O)CO)CC3)c(F)c2)C(=O)O1
MAO-A
  inhibition at 5 min, 30 µM: 48.2%
Enterococcus faecium [1]
  MIC: 0.25 µg/mL (≈ 0.566 µM)
Haemophilus influenzae [2]
  Ratio: 4
Staphylococcus aureus [3]
  Ratio: 4
Haemophilus influenzae [4]
  Ratio: 4
Haemophilus influenzae [5]
  MIC: 4 µg/mL (≈ 9.06 µM)
Moraxella catarrhalis [6]
  Ratio: 4
Enterococcus faecium [7]
  Ratio: 4
Staphylococcus aureus [8]
  Ratio: 4
Staphylococcus aureus [9]
  Ratio: 4
Staphylococcus aureus [10]
  ED50: 1.05 mg/kg
Staphylococcus aureus [11]
  MIC: 0.25 µg/mL (≈ 0.566 µM)
Enterococcus faecalis
  Ratio: 4
Moraxella catarrhalis [12]
  Ratio: 4
Cytochrome P450 1A2
  IC50: > 20 µM
Staphylococcus aureus [13]
  MIC: 2 µg/mL (≈ 4.53 µM)
Streptococcus pneumoniae [14]
  MIC: 0.125 µg/mL (≈ 0.283 µM)
Cytochrome P450 2C9
  IC50: > 20 µM
Staphylococcus aureus [15]
  Ratio: 4
Staphylococcus aureus [16]
  MIC: 0.25 µg/mL (≈ 0.566 µM)
Streptococcus pneumoniae [17]
  Ratio: 4
Cytochrome P450 3A4
  IC50: > 20 µM
Staphylococcus aureus [18]
  MIC: 0.25 µg/mL (≈ 0.566 µM)
Enterococcus faecium [19]
  Ratio: 4

## COC(=S)NC[C@H]1CN(c2cc(F)c(N3CCNN(C(=O)CO)CC3)c(F)c2)C(=O)O1
MAO-A
  inhibition at 5 min, 30 µM: 12.4%
Enterococcus faecium [1]
  MIC: 0.25 µg/mL (≈ 0.544 µM)
Haemophilus influenzae [2]
  Ratio: 4
Staphylococcus aureus [3]
  Ratio: 4
Haemophilus influenzae [4]
  Ratio: 4
Haemophilus influenzae [5]
  MIC: 4 µg/mL (≈ 8.71 µM)
Moraxella catarrhalis [6]
  Ratio: 4
Enterococcus faecium [7]
  Ratio: 4
Staphylococcus aureus [8]
  Ratio: 4
Staphylococcus aureus [9]
  Ratio: 4
Staphylococcus aureus [10]
  ED50: 2.07 mg/kg
Staphylococcus aureus [11]
  MIC: 0.25 µg/mL (≈ 0.544 µM)
Enterococcus faecalis
  Ratio: 4
Moraxella catarrhalis [12]
  Ratio: 4
Cytochrome P450 1A2
  IC50: > 20 µM
Staphylococcus aureus [13]
  MIC: 2 µg/mL (≈ 4.35 µM)
Streptococcus pneumoniae [14]
  MIC: ≤ 0.063 µg/mL
Cytochrome P450 2C9
  IC50: > 20 µM
Staphylococcus aureus [15]
  Ratio: 4
Staphylococcus aureus [16]
  MIC: 0.25 µg/mL (≈ 0.544 µM)
Streptococcus pneumoniae [17]
  Ratio: 4
Cytochrome P450 3A4
  IC50: > 20 µM
Staphylococcus aureus [18]
  MIC: 0.25 µg/mL (≈ 0.544 µM)
Enterococcus faecium [19]
  Ratio: 4
